Compound activity (PubChem BioAssay)
This is a sample that favours compounds with a hit; in the whole collection about 2.3% have one here.
OXTR ag: agonists of human oxytocin receptor | CHO-OTR cells, Fluo-8 calcium fluorescence; normalized: DMSO 0%, oxytocin 100% | activation, % at 3 µM | P30559 | 320,000 tested, 0.32% active;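 active means activation above the mean of all tested compounds plus 3 SD, cutoff set per screening run, cut at about 20% in these data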;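 further: peak over basal fluorescence ratio from a 100 s FLIPR kinetic read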
TAAR1 antagonist: antagonists of human TAAR1. 360,000 tested, 1.5% active. inhibition, % at 3 µM. CHO RD-HGA16 TAAR1, Fluo-8 calcium fluorescence, antagonist. AID 624466;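 active means inhibition above a per-plate cutoff, the mean inhibition of test compounds on that plate plus 3 SD, cut at about 49% in these data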;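 further: 0% = DMSO plus EC80 beta-PEA response and 100% = DMSO alone without agonist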
Target sequence (Q96RJ0 whole entry, looked up): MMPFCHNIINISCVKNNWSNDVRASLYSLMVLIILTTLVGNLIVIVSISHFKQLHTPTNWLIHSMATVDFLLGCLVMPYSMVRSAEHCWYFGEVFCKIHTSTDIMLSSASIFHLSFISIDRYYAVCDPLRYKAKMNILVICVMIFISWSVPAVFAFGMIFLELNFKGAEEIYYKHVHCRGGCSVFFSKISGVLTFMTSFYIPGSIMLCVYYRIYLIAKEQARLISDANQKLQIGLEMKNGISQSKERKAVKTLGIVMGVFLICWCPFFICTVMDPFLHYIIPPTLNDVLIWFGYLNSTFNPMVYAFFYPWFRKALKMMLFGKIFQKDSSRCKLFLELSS
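Material: CHO RD-HGA16 cells bearing hTAAR1; compound dosing: one-point dosing, 3 µM nominal final; schedule: dye loading 75 min at 37 °C, then 30 min room temperature; measured by: calcium fluorescence with Fluo-8; control set: vehicle and agonist controls; replication: n of 1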
TAAR1 ag: human TAAR1 agonism | Q96RJ0 | CHO RD-HGA16 TAAR1, Fluo-8 calcium fluorescence; vehicle wells 0%, saturating PEA agonist 100% | activation, % at 3 µM | 360,000 tested, 0.99% active;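 active means activation above the mean activation of all test compounds in the run plus 3 SD, cut at about 38% in these data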
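System: CHO-derived RD-HGA16 cells with stable Gα16 and human TAAR1. Times: 17-24 h plating, Fluo-8 75 min 37 °C, 30 min RT. Measured by: calcium-sensitive Fluo-8 signal, excitation 470-495, emission 515-575 nm. Read-out basis: % activation relative to PEA EC100 response. Control set: DMSO and PEA EC100. Repeats: no replicates (n 1).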
V1aR counter: V1a receptor agonism, counter-screen for OXTR agonists; CHO-V1R cells, Fluo-8 calcium fluorescence, agonist mode; 0% DMSO, 100% 3 nM vasopressin; AID 2797; activation, % at 3 µM; P37288; 320,000 tested, 0.25% active;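 active means activation above the mean activation of all tested compounds plus 3 SD, per screening run, cut at about 20% in these data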;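 further: signal is peak over basal fluorescence ratio across a 100 second FLIPR read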
Target sequence (P37288 whole entry, looked up): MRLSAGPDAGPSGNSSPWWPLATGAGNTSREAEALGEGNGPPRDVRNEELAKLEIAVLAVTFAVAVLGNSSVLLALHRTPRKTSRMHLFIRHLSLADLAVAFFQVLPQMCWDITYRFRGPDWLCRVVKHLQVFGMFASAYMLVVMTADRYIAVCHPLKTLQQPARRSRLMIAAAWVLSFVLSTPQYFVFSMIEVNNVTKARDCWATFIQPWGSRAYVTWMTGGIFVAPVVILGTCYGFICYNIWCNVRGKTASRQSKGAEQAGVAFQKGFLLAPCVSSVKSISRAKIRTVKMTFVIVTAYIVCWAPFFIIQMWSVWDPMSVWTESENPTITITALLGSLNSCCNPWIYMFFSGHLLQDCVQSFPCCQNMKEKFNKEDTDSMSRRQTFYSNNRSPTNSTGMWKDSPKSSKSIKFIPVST
OXTR potentiator: potentiates the human oxytocin receptor response. activation, % at 3 µM. 320,000 tested, 0.061% active. CHO-OTR cells, Fluo-8 calcium fluorescence, potentiator mode; 0% = oxytocin EC15, 100% = EC100. P30559;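 active means activation above that plate's cutoff, the mean activation of tested compounds plus 3 SD, cut at about 6.6% in these data, passing the limit was not always enough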;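 further: 100% uses oxytocin at 75 nM as the full agonist control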
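Assay system: CHO-OTR cells, human receptor / Also added: oxytocin at about EC15, sub-maximal agonist stimulus / Dosing: single dose, 3.0 µM nominal final compound concentration / Incubation: 6 min pre-incubation, 100 s read / Technique: Fluo-8 calcium dye fluorescence / Read-out: % activation vs EC15 and EC100 oxytocin / Benchmarks: EC15 oxytocin low, 75 nM oxytocin high / Replicates: singlicate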
TAAR1 ag conf: confirmation of human TAAR1 agonists; shares compounds with TAAR1 ag; CHO RD-HGA16 TAAR1, Fluo-8 calcium fluorescence; scaled: DMSO 0%, maximal phenethylamine 100%; activation, % at 3 µM; 2,400 tested, 82% active; AID 651783;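 active means activation above a cutoff set at the run's mean compound activation plus 3 SD, cut at about 39% in these data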
Ga16 ag counter: counter-screen for TAAR1 agonists: nonselective agonists in parental cells | CHO-Ga16 parental, Fluo-8 calcium fluorescence; normalized to maximal ATP response, DMSO zero | activation, % at 3 µM | 2,400 tested, 50% active | shares compounds with TAAR1 ag;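 active means activation above the run cutoff, the mean activation over all tested wells plus 3 SD, cut at about 12% in these data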;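 further: 0% = DMSO wells and 100% = maximal ATP response on the peak over basal ratio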
TAAR1 desensitize: TAAR1 response desensitization, agonist counter-screen | shares compounds with TAAR1 ag | CHO RD-HGA16 hTAAR1, Fluo-8 calcium, beta-PEA response inhibition | inhibition, % at 3 µM | 2,400 tested, 46% active | AID 651951;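 active means inhibition above the run cutoff, the mean inhibition of all test compounds plus 3 SD, cut at about 49% in these data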;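 further: beta-PEA stimulus applied at its EC80; loss of beta-PEA calcium signal after compound pretreatment read as receptor desensitization; 0% = DMSO with beta-PEA at EC80 and 100% = DMSO alone without agonist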
Ga16 antag count: counter-screen for TAAR1 agonists: nonselective Ga16 antagonists; 2,400 tested, 39% active; CHO-Ga16 ATP-induced calcium, Fluo-8 fluorescence; shares compounds with TAAR1 ag; AID 651952; inhibition, % at 3 µM;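 active means inhibition above the plate's mean compound inhibition plus 3 SD, computed per plate, cut at about 22% in these data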;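 further: 0% = EC80 ATP with DMSO and 100% = DMSO wells without ATP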
Numbers without * were called inactive; ! = not confirmed by another sample.

Results for Cc1cc(C)cc(N2C(=O)NC(=O)/C(=C\c3cccn3-c3ccc(Cl)cc3)C2=O)c1 ?
OXTR ag: -0.2; TAAR1 antagonist: 32.4; TAAR1 ag: 50.5*; V1aR counter: -0.1; OXTR potentiator: -9.0; TAAR1 ag conf: 37.3; Ga16 ag counter: 12.5*; TAAR1 desensitize: 36.0; Ga16 antag count: 20.2

Results for Cc1ccc(N2C(=O)/C(=C/N3CCN(C(=O)c4ccco4)CC3)C(=O)NC2=S)cc1C ?
OXTR ag: 1.1; TAAR1 antagonist: -7.2; TAAR1 ag: 56.1*; V1aR counter: 0.8; OXTR potentiator: -0.9; TAAR1 ag conf: 73.4*; Ga16 ag counter: 0.6; TAAR1 desensitize: 5.9; Ga16 antag count: 1.9

How did C[CH2][Hg][S]c1ccccc1C(=O)O do in these assays?
OXTR ag: 4.3; TAAR1 antagonist: 95.7*; TAAR1 ag: 120.1*; V1aR counter: 6.6; OXTR potentiator: 12.1*; TAAR1 ag conf: 44.4*; Ga16 ag counter: 59.4*; TAAR1 desensitize: 73.0*; Ga16 antag count: 84.1*

Results for O=S(=O)(c1ccccc1)C1CN1c1c(F)c(F)c(F)c(F)c1F (centres undefined) ?
TAAR1 antagonist: -14.3; TAAR1 ag: -0.3

Results for Cn1cccc1CNCCc1ccccc1F ?
OXTR ag: 0.0; TAAR1 antagonist: 67.1*; TAAR1 ag: 62.9*; V1aR counter: 0.7; OXTR potentiator: -1.6; TAAR1 ag conf: 101.6*; Ga16 ag counter: -0.7; TAAR1 desensitize: 81.9*; Ga16 antag count: 4.5

What do the screens show for `O=C(NCCN1CCC2(CC1)C(=O)NCN2c1ccccc1)c1ccc(F)cc1F`?
TAAR1 antagonist: 5.0; TAAR1 ag: 14.5

Results for CN1CC(C(=O)c2cccs2)C(c2ccc(Cl)cc2)C1 (centres undefined) ?
OXTR ag: 2.3; TAAR1 antagonist: -23.0; TAAR1 ag: 0.9; V1aR counter: 1.3; OXTR potentiator: -0.5

How did CC1CN(CC(=O)c2ccccc2Cl)CC(C)O1 (centres undefined) do in these assays?
OXTR ag: -0.7; TAAR1 antagonist: 54.2*; TAAR1 ag: 84.8*; V1aR counter: 1.5; OXTR potentiator: -8.3; TAAR1 ag conf: 105.8*; Ga16 ag counter: 2.8; TAAR1 desensitize: 43.5; Ga16 antag count: -10.3

Results for O=C(NCCN1CCC2(CC1)C(=O)NCN2c1ccccc1)C(c1ccccc1)c1ccccc1 ?
TAAR1 antagonist: 93.3*; TAAR1 ag: 58.2*; TAAR1 ag conf: 32.8; Ga16 ag counter: 23.8*; TAAR1 desensitize: 76.0*; Ga16 antag count: 62.4*

What do the screens show for `COc1ccc(CNCCc2c[nH]c3ccccc23)c(OC)c1C`?
OXTR ag: 11.0; TAAR1 antagonist: 3.4; TAAR1 ag: 27.5; V1aR counter: 14.2; OXTR potentiator: -15.0

How did O=C1NC(=O)N(c2ccccc2)C(=O)/C1=C/c1ccc(Sc2ccccc2)o1 do in these assays?
OXTR ag: 2.2; V1aR counter: 1.4; OXTR potentiator: -8.5

What do the screens show for `O=P1(NCCCl)OCCCN1CCCl` (centres undefined)?
OXTR ag: 1.0; TAAR1 antagonist: -29.3; TAAR1 ag: 2.3; V1aR counter: 0.9; OXTR potentiator: 1.9

What do the screens show for `O=C(NCCN1CCC2(CC1)C(=O)NCN2c1ccccc1)c1ccc(Cl)c(Cl)c1`?
TAAR1 antagonist: 106.1*; TAAR1 ag: 113.2*; TAAR1 ag conf: 124.3*; Ga16 ag counter: 94.8*; TAAR1 desensitize: 106.8*; Ga16 antag count: 102.8*

Results for C[N+]1(C)C2CC(OC(=O)C(CO)c3ccccc3)CC1C1OC12 (centres undefined) ?
OXTR ag: 0.7; TAAR1 antagonist: -22.6; TAAR1 ag: 2.4; V1aR counter: 0.2; OXTR potentiator: -4.0

How did O=C(CCCN1CCC2(CC1)C(=O)NCN2c1ccccc1)c1ccc(F)cc1 do in these assays?
OXTR ag: 41.5*; TAAR1 antagonist: 106.0*; TAAR1 ag: 153.7*; V1aR counter: 28.2*; OXTR potentiator: -12.0; TAAR1 ag conf: 131.3*; Ga16 ag counter: 115.7*; TAAR1 desensitize: 106.5*; Ga16 antag count: 103.1*

How did CCN(CC)c1ccc(/C=C2/C(=O)NC(=O)N(Cc3ccco3)C2=O)cc1 do in these assays?
OXTR ag: 1.9; TAAR1 antagonist: 20.7; TAAR1 ag: 44.9*; V1aR counter: 0.8; OXTR potentiator: -5.2; TAAR1 ag conf: 66.1*; Ga16 ag counter: 30.0*; TAAR1 desensitize: 41.4; Ga16 antag count: 34.3*

Results for C[C@@H]1CN([C@H](C)CO)C(=O)CCCn2nncc2CO[C@@H]1CN(C)C(=O)Oc1ccccc1 ?
TAAR1 antagonist: 3.5; TAAR1 ag: 1.2

What do the screens show for `CCCCCn1c(=O)c(C(=O)Nc2ncccc2C)c(O)c2ccccc21`?
OXTR ag: 53.7*; TAAR1 antagonist: 10.7; TAAR1 ag: 54.1*; V1aR counter: 39.0*; OXTR potentiator: -25.7; TAAR1 ag conf: 54.0*; Ga16 ag counter: 86.3*; TAAR1 desensitize: 35.3; Ga16 antag count: 43.6*

What do the screens show for `Cc1cccc(CCNCc2cc3ccc(C)cc3[nH]c2=O)c1`?
OXTR ag: -0.9; TAAR1 antagonist: 70.4*; TAAR1 ag: 82.8*; V1aR counter: 0.5; OXTR potentiator: -4.5; TAAR1 ag conf: 99.7*; Ga16 ag counter: 5.2; TAAR1 desensitize: 93.0*; Ga16 antag count: -0.9

How did COc1cc(C(O)CNC(C)C)cc(F)c1OC (centres undefined) do in these assays?
OXTR ag: 0.9; TAAR1 antagonist: -0.8; TAAR1 ag: 13.7; V1aR counter: 0.5; OXTR potentiator: 4.5

Results for CC1CN=C(NC(C)c2ccccc2)S1 (centres undefined) ?
OXTR ag: -0.6; TAAR1 antagonist: -5.8; TAAR1 ag: 5.4; V1aR counter: 0.4; OXTR potentiator: -1.1

What do the screens show for `CCCCn1c(=O)c(C(=O)Nc2ccccc2C)c(O)c2ccccc21`?
OXTR ag: 0.5; V1aR counter: 0.4; OXTR potentiator: -17.1

Results for C1CC2OC2CC1C1CO1 (centres undefined) ?
OXTR ag: 0.7; TAAR1 antagonist: -14.8; TAAR1 ag: 4.0; V1aR counter: 1.7; OXTR potentiator: 0.2
